Results on 21 compounds are retold here after ChEMBL document CHEMBL1139358, “Potent and orally bioavailable CCR4 antagonists: Synthesis and structure-activity relationship study of 2-aminoquinazolines” (Bioorg Med Chem, 2009).

Data set [1] in a line: Antagonist activity at human CCR4 receptor expressed in mouse B300-19 cells assessed as CCL22-induced chemotaxis.
Data set [2] is described as follows: Antagonist activity at mouse CCR4 receptor expressed in mouse B300-19 cells assessed as CCL22-induced chemotaxis.
Data set [3] relates to Mus musculus. The data set can be described thus: Antiinflammatory activity against oxazolone-induced contact hypersensitivity in BALB/c mouse model of acute dermatitis assessed as inhibition of ear swelling at 100 mg/kg, po bid. In kind it is functional. Put shortly: (§1)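 Female BALB/c mice, 7 weeks, n = 5, sensitized with 3% oxazolone in ethanol on the shaved abdomen. Challenged on day 6 with 1% oxazolone on the right ear. Ear thickness gauged 20 h after challenge. Twice-daily dosing was given 30 min before and 8 h after challenge. Single doses were given after challenge only (8 h or 12 h). Percent inhibition of swelling calculated against control and vehicle groups.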

Data set [4] concerns Mus musculus. In words: Antiinflammatory activity against oxazolone-induced contact hypersensitivity in BALB/c mouse model of acute dermatitis assessed as inhibition of ear swelling at 30 mg/kg, sc qd. As to conditions: route subcutaneous. In kind it is functional. Put shortly:
as §1

Data set [5] deals with T1, C-C chemokine receptor type 4 (Homo sapiens) (UniProt P51679).
T1 sequence (whole entry): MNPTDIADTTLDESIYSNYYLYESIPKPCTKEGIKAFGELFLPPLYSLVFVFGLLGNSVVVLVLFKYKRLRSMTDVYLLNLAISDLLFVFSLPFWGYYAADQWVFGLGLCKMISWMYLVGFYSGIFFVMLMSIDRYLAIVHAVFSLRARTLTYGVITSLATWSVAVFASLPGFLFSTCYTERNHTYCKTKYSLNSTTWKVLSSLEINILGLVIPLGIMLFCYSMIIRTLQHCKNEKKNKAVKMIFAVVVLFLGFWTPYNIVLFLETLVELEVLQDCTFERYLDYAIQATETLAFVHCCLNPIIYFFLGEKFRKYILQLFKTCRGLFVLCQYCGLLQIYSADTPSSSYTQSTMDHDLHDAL
The data set can be described thus: Antagonist activity at human CCR4 receptor expressed in mouse B300-19 cells assessed as CCL22-induced [35S]GTPgammaS binding at 1 uM. In kind it is functional, cell-based. Put shortly: (§2)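 B300-19 pre-B cell membranes stably expressing human CCR4 (1 µg protein/well), incubated 1.5 h at 25 °C with 150 pM [35S]GTPγS, 2 µM GDP, 3 nM MDC (CCL22), WGA SPA beads, in HEPES-NaOH pH 7.05, NaCl, MgCl2, BSA buffer. Scintillation counting. Percent inhibition from no-compound and no-CCL22 control wells. Duplicate wells, four test concentrations.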
Background: GTPγS is a poorly hydrolysed GTP analogue; its binding reports G protein activation.

For data set [6], the target named is T2, C-C chemokine receptor type 4 (Homo sapiens, UniProt P51679).
T2 sequence (P51679 whole entry): T1 sequence (whole entry)
The data set can be described thus: Antagonist activity at human CCR4 receptor expressed in mouse B300-19 cells assessed as CCL22-induced [35S]GTPgammaS binding. It counts as functional, cell-based. Put shortly:
as §2

In data set [7] the test system is Mus musculus. The data set can be described thus: Antiinflammatory activity against oxazolone-induced contact hypersensitivity in BALB/c mouse model of acute dermatitis assessed as inhibition of ear swelling at 30 mg/kg, sc bid. In kind it is functional. The conditions noted are these: route subcutaneous. Put shortly: as §1
Data set [8] has as its system Mus musculus. The data set can be described thus: Antiinflammatory activity against oxazolone-induced contact hypersensitivity in BALB/c mouse model of acute dermatitis assessed as inhibition of ear swelling at 30 mg/kg, po bid. In kind it is functional. Put shortly:
as §1

Data set [9] concerns the target T3, C-C chemokine receptor type 4 (Mus musculus) (UniProt P51680).
T3 sequence (whole entry): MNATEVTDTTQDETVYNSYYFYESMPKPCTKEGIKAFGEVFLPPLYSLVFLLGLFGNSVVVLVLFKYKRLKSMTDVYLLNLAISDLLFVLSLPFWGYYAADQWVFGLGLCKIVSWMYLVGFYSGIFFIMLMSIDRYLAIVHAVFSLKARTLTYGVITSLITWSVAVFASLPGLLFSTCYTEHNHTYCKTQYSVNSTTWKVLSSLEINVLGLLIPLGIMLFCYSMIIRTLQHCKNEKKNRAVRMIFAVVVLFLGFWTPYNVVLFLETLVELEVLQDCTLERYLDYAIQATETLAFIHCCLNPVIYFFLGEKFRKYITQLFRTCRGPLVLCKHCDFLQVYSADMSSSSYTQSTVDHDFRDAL
In words: Antagonist activity at mouse CCR4 receptor expressed in mouse B300-19 cells assessed as CCL22-induced chemotaxis at 1 uM. In kind it is functional, cell-based. Put shortly: (§3)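 Stable CCR4 transfectants of B300-19 cells (human or mouse receptor) at 5 × 10^6 cells/mL in RPMI 1640 with 0.1% BSA, pretreated with test compound. Cells placed above 5-µm polycarbonate filters, with 3 nM human (human CCR4 cells) or 1 nM mouse (mouse CCR4 cells) CCL22 below. Migration for 3 h at 37 °C, 5% CO2. Migrated cells quantified by ATP bioluminescence. Triplicates, four concentrations.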

Data set [10] deals with T1, C-C chemokine receptor type 4 (Homo sapiens). The data set can be described thus: Antagonist activity at human CCR4 receptor expressed in mouse B300-19 cells assessed as CCL22-induced chemotaxis at 1 uM. It counts as functional, cell-based. Put shortly:
as §3

For data set [11], the system named is Mus musculus. The data set can be described thus: Antiinflammatory activity against oxazolone-induced contact hypersensitivity in BALB/c mouse model of acute dermatitis assessed as inhibition of ear swelling at 100 mg/kg, po qd. In kind it is functional. Put shortly:
as §1

Data set [12] has as its system Mus musculus. The data set can be described thus: Antiinflammatory activity against oxazolone-induced contact hypersensitivity in BALB/c mouse model of acute dermatitis assessed as inhibition of ear swelling at 10 mg/kg, po qd. In kind it is functional. Put shortly:
as §1

The nature of data set [13]: Cmax in BALB/c mouse at 30 mg/kg, po administered as single dose. In kind it is ADME, organism-based. Set-up: dose 30 mg/kg, route oral. As to conditions: in vivo.
Data set [14] in a line: Cmax in BALB/c mouse at 100 mg/kg, po administered as single dose. The conditions noted are these: in vivo. On the set-up: dose 100 mg/kg, route oral. In kind it is ADME, organism-based.
A short description of data set [15]: Tmax in BALB/c mouse at 30 mg/kg, po administered as single dose. It counts as ADME, organism-based. Set-up: dose 30 mg/kg, route oral. The conditions noted are these: in vivo.
Data set [16] can be described thus: Tmax in BALB/c mouse at 100 mg/kg, po administered as single dose. The conditions noted are these: in vivo. On the set-up: dose 100 mg/kg, route oral. In kind it is ADME, organism-based.
The test system of data set [17] is Mus musculus. In words: Antiinflammatory activity against oxazolone-induced contact hypersensitivity in BALB/c mouse model of acute dermatitis assessed as inhibition of ear swelling at 30 mg/kg, po qd. It counts as functional. Put shortly:
as §1

Data set [18] has as its system Mus musculus. The data set can be described thus: AUC (0 to 24 hrs) in BALB/c mouse at 30 mg/kg, po administered as single dose. As to conditions: in vivo. In kind it is ADME, organism-based, Plasma. On the set-up: time < 24 hr, dose 30 mg/kg, route oral.
Data set [19] has as its system Mus musculus. The data set can be described thus: AUC (0 to 24 hrs) in BALB/c mouse at 100 mg/kg, po administered as single dose. It counts as ADME, organism-based, Plasma. On the set-up: time < 24 hr, dose 100 mg/kg, route oral. The conditions noted are these: in vivo.

Molecules are shown by their SMILES.

Broadly, the IC50 is the point on the concentration scale where inhibition reaches its midpoint. What is called inhibition in vivo is the share of the control response that was lost under treatment. With `COc1cc2nc(N3CCC(N4CCCC4)CC3)nc(NC3CCCCCC3)c2cc1OC`, the IC50 is 200 nM in data set [1] and 130 nM in data set [2]. Also, the inhibition in vivo at 100 mg/kg in the data set with Mus musculus [3] is 8%. Also, in the data set on Mus musculus [4], the inhibition in vivo at 30 mg/kg was 39%. As usually defined, the inhibition is how much of the control response was suppressed. On to `COc1cc2nc(N3CCC(N4CCCC(CO)C4)CC3)nc(NC3CCS(=O)(=O)CC3)c2cc1OC` (stereo not given), for which the inhibition in data set [5] was found to be 0%. Regarding `COc1cc2nc(N3CCC(N4CCCC(CO)C4)CC3)nc(NC(=O)c3ccc(Cl)cc3)c2cc1OC` (stereo not given), the inhibition in data set [5] came to 11%. `COc1cc2nc(N3CCC(N4CCCC(CO)C4)CC3)nc(-c3ccc(Cl)cc3)c2cc1OC` (stereo not given): the IC50 in data set [6] was more than 1000 nM. Consider `COc1cc2nc(N3CCC(N4CCCC4)CC3)nc(Nc3ccc(Cl)cc3)c2cc1OC`, for which the inhibition in vivo at 30 mg/kg in the data set with Mus musculus [7] came to 43%; in the data set on Mus musculus [8], 2%. For the same compound, the IC50 in data set [1] amounted to 110 nM; in [2] it was 130 nM.

Turning to `COc1cc2nc(N3CCC(N4CCCC(CO)C4)CC3)nc(C(O)c3ccc(Cl)cc3)c2cc1OC` (stereo not given), the inhibition in data set [5] was found to be 7%. `COc1cc2nc(N3CCC(N4CCCC(OC)C4)CC3)nc(Nc3ccc(Cl)cc3)c2cc1OC` (stereo not given): in [6], the IC50 was 100 nM. Regarding `COc1cc2nc(N3CCC(N4CCCC(CO)C4)CC3)nc(NC3CCCCCC3)c2cc1OC` (stereo not given), in data set [6], the IC50 amounted to 30 nM. The inhibition in vivo at 30 mg/kg in the data set on Mus musculus [8] was 11%. As for `COc1cc2nc(N3CCC(N4CCCC(CO)C4)CC3)nc(NCCCc3ccc(Cl)cc3)c2cc1OC` (stereo not given), the IC50 in data set [6] was determined as 180 nM. `COc1cc2nc(N3CCC(N4CCOC(CO)C4)CC3)nc(Nc3ccc(Cl)cc3)c2cc1OC` (stereo not given): the half-inhibitory concentration (IC50) in data set [6] came to 100 nM. Moreover, in data set [9], the inhibition was 50%.

Regarding `COc1cc2nc(N3CCC(N4CCCC(CO)C4)CC3)nc(NCc3ccc(Cl)cc3)c2cc1OC` (stereo not given), the IC50 in [6] is 87 nM. As for `COc1cc2nc(N3CCC(N4CCCC(CO)C4)CC3)nc(NCCc3ccc(Cl)cc3)c2cc1OC` (stereo not given), in [6], the IC50 was 61 nM. For the same compound, the inhibition in data set [10] was 43%. Take `COc1cc2nc(N3CCC(N4CCCC(CO)C4)CC3)nc(NC3CCOCC3)c2cc1OC` (stereo not given): the inhibition in data set [5] came to 4%. As to `COCC1CCCN(C2CCN(c3nc(Nc4ccc(Cl)cc4)c4cc(OC)c(OC)cc4n3)CC2)C1` (stereo not given), the IC50 in [6] was found to be 52 nM. For `COc1cc2nc(N3CCC(N4CCCC(CO)C4)CC3)nc(N(C)CCc3ccc(Cl)cc3)c2cc1OC` (stereo not given), the inhibition in data set [5] came out at 23%. On to `COc1cc2nc(N3CCC(N4CCCCC4)CC3)nc(NC3CCCCCC3)c2cc1OC`, for which the inhibition in vivo at 30 mg/kg with Mus musculus [8] worked out at 2%.

With `COc1cc2nc(N3CCC(N4CCCC(CO)C4)CC3)nc(C(=O)c3ccc(Cl)cc3)c2cc1OC` (stereo not given), in [5], the inhibition is 42%. In general, Cmax refers to the maximum level reached in the sampled fluid or tissue. One may read the Tmax as the time at which the peak concentration occurs. In general, AUC refers to the area under the concentration-time curve, a measure of exposure. Read a low AUC as less exposure. Regarding `COc1cc2nc(N3CCC(N4CCCC(CO)C4)CC3)nc(Nc3ccc(Cl)cc3)c2cc1OC` (stereo not given), in the data set with Mus musculus [11], the inhibition in vivo at 100 mg/kg was 39%. Moreover, the IC50 in data set [6] was determined as 19 nM. In addition, in the data set on Mus musculus [12], the inhibition in vivo at 10 mg/kg worked out at 13%. Moreover, the Cmax was determined as 139 ng/mL in data set [13] and 262 ng/mL in data set [14]. Besides, the Tmax in data set [15] and in [16] was 2 h each time. The inhibition in vivo at 30 mg/kg with Mus musculus [17] worked out at 17%; with Mus musculus [4] it was 44%. Besides, the AUC worked out at 1010 ng·h/mL in the data set with Mus musculus [18] and 1750 ng·h/mL in the data set on Mus musculus [19].

Take `COc1cc2nc(N3CCC(N4CCCC(CO)C4)CC3)nc(N3CCc4cc(Cl)ccc43)c2cc1OC` (stereo not given): the inhibition in [5] came out at 40%. As to `COc1cc2nc(N3CCC(N4CCCC(CO)C4)CC3)nc(NS(=O)(=O)c3ccc(Cl)cc3)c2cc1OC` (stereo not given), in data set [5], the inhibition was determined as 5%. For the compound `COc1cc2nc(N3CCC(N4CCCC(O)C4)CC3)nc(Nc3ccc(Cl)cc3)c2cc1OC` (stereo not given), the IC50 in [6] was 48 nM.
